Most compounds without a hit are left out; they make up all but 1% or so of the library.
T cell HTS: T cell immune modulators affecting CD8 T cell-vesicle binding. response (vesicle binding), % at 7 µM. AID 2052. 2C CD8+ T cell-vesicle binding, flow cytometry; stronger effect = lower value. 0.068% of 330,000 active;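 active = response, share of CD8 T cells binding vesicles, and their 90th percentile fluorescence all below set limits, cut at about 80% in these data, passing the limit was not always enough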;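 also: values below 100% mean blocked vesicle binding to the CD8+ T cells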
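material = purified 2C TCR transgenic mouse naive CD8+ T cells | controls = Unloaded micro-vesicles (low), QL9 vesicles with 0.7% DMSO (high) | detection = cytometric PE anti-B7-1 and Alexa647 anti-CD8 signals after 1% paraformaldehyde fixation | incubation = binding step 1.5 h, 37 °C, antibody labelling 20 min, ice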
Bfl-1 A1 inh: inhibitors of the anti-apoptotic protein A1, read as caspase activation; MEF A1-2A-BIM cells, Caspase-Glo 3/7 luminescence, 3 h; percent of clofoctol response, vehicle zero; 0.066% of 330,000 active; caspase activation, % (concentration not given with the values);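 active = over half of replicate activation scores above 10%, or exactly half above 10 with the replicate mean above 10; inconclusive = replicate mean below 10 yet half the replicates above 10; inactive = over half of replicates below 10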
NLRP3 yeast inh: inhibitors of NALP3 inflammasome in yeast; Yeast reconstituted NLRP3/ASC/caspase-1, beta-gal luminescence, 24 h; inhibition, % at 10 µM; 0.39% of 330,000 active; AID 2825;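 active = inhibition of 50% or more; inactive = inhibition below 50%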
NALP1 inh: inhibitors of NALP1 inflammasome in yeast | AID 2071 | S. cerevisiae NALP1/ASC/caspase-1 growth, X-gal OD620, 72 h | 0.61% of 280,000 active | inhibition, % at 10 µM; in the data active = inhibition mostly above about 24%, no sharp cut-off; inactive = mostly below about 32%
Each line names hits and unclear results; the compound was inactive in the other large screens.

O=C(Nc1ccc(S(=O)(=O)NCc2ccccc2)cc1)C1CCCCC1	NALP1 inh 32
COc1ccc([N+](=O)[O-])cc1N(CC(O)CN1CCCCC1)S(=O)(=O)c1ccccc1 (stereo not given)	NALP1 inh 25
COc1cc(C=Nc2cccc(C)c2)c(O)c([N+](=O)[O-])c1	NALP1 inh 49
Cc1cc(NS(=O)(=O)c2ccc(NC(=O)/C=C/c3ccco3)cc2)nc(C)n1	NALP1 inh 38
O=c1[nH]nc(SCc2nc3ccccc3s2)n1C1CC1	none
c1ccc(Oc2cc(-c3ccccc3)nc(-c3ccccc3)n2)cc1	none (no result: NALP1 inh)
CCc1nnc(NC(=O)CSc2nnc(-c3cccnc3)n2CC)s1	NALP1 inh 40
O=C1c2ccsc2SCCN1Cc1c(Cl)cccc1Cl	none
CN(Cc1ccccc1OCCO)CC1CCCN(CCc2ccc(Cl)cc2)C1 (stereo not given)	none
CN(C)c1ccc(C(C[N+](=O)[O-])c2c(N)n(C)c(=O)n(C)c2=O)c(F)c1C#N (stereo not given)	none
COC(=O)c1sccc1NC(=O)c1ccc(C)o1	none
O=C(/C=C/c1cn(CC(O)CN2CCCCC2)c2ccccc12)c1ccccc1 (stereo not given)	none (no result: T cell HTS, Bfl-1 A1 inh, NLRP3 yeast inh)
Cc1ccccc1OCC(=O)Nc1nnc(-c2ccco2)s1	none
O=C(c1ccc(N2C(=O)C3CC=C(Cl)CC3C2=O)cc1)N1CCCCC1 (stereo not given)	T cell HTS 0.0
COc1ccc(C=C2C=C(C(C)(C)C)C(=O)C(C(C)(C)C)=C2)cc1OC	Bfl-1 A1 inh 11
Cc1ccc2c(c1)C(=O)C(=O)N2Cc1ccc(Br)cc1	Bfl-1 A1 inh 5.9 (no result: NALP1 inh)
COc1cc(/C=N\NC(=O)c2cccnc2)ccc1OC(=O)c1ccccc1Cl	none
Cc1cccc(OCC(=O)Nc2nccs2)c1C	NALP1 inh 38
CCc1nnc(NC(=O)CSc2ccc(-c3ccc(F)cc3)nn2)s1	none
CCn1c(CN2CCOCC2)nnc1SCC(=O)Nc1cccc(C)c1	none
COc1ccc(/C=C2\CC/C(=C\c3ccc(OC)c(OC)c3)C2=O)cc1OC	none
COc1ccccc1N1CCN(Cc2cc(=O)c(OCC#N)co2)CC1	none
COc1ccccc1Oc1ccc2c(c1)C(=O)N(c1ccc(O)cc1)C2=O	NALP1 inh 28
COc1ccccc1CNC(=O)COc1ccccc1C	none
Cc1ccc2nc(-c3ccncc3)cc(-c3ccccc3)c2c1	NALP1 inh 34
CN(Cc1ccccc1)C(=O)c1ccc([N+](=O)[O-])o1	NALP1 inh 48
CC[C@H](C)[C@H]1O[C@]2(CC[C@@H]1C)C[C@@H]1C[C@@H](CC=C(C)[C@@H](O[C@H]3C[C@H](OC)[C@@H](O[C@H]4C[C@H](OC)[C@@H](O)[C@H](C)O4)[C@H](C)O3)[C@@H](C)C=CC=C3CO[C@@H]4[C@H](O)C(C)=C[C@@H](C(=O)O1)[C@]34O)O2	none (no result: NALP1 inh)
O=C(Nc1ccccc1)c1nnsc1S(=O)c1ccc(Cl)cc1 (stereo not given)	none
Cc1cc(S(=O)(=O)NCc2ccccc2)ccc1OCC(=O)N1CCCC1	none
COc1ccc(N2CC(C(=O)OCC(=O)c3ccc(C)cc3)CC2=O)cc1 (stereo not given)	NALP1 inh 27
Cc1ccc2nc(C)cc(Nc3ccc4c(c3)OCCO4)c2c1	NALP1 inh 33
CCCn1c(SCC(=O)Nc2nnc(CC)s2)nnc1-c1ccncc1	NALP1 inh 30
CN(C)Cc1c(O)ccc2c1O/C(=C\C=C\c1ccccc1)C2=O	NALP1 inh 44
Oc1ccc(CN2CCC(Cc3ccccc3)CC2)c2cccnc12	NALP1 inh 31 (no result: T cell HTS, Bfl-1 A1 inh)
Cc1cccc(N2C(=O)CSC23CCCCC3)c1	NALP1 inh 35
CC1=CC(C)(C)Nc2ccc(OC(=O)CN3C(=O)c4ccccc4C3=O)cc21	NALP1 inh 64
C=CCn1c(SCC(=O)Nc2cccc(S(N)(=O)=O)c2)nc2sc(C)c(C)c2c1=O	none (no result: NALP1 inh)
O=C(CCNC(=O)c1ccco1)NCCc1ccc(Cl)cc1	NALP1 inh 38
COc1ccc(CN2CCCC(C(=O)Nc3cccc(-n4cnnn4)c3)C2)c(C)c1C (stereo not given)	none
Cc1nc2ccc(NC(=O)c3cc([N+](=O)[O-])cc([N+](=O)[O-])c3Cl)cc2s1	NALP1 inh 58 (no result: NLRP3 yeast inh)
Cc1ccc(S(=O)(=O)c2ccc([N+](=O)[O-])cn2)cc1	NALP1 inh 35
O=C(c1csc2c1CCCC2)N1CCN(c2ccc(F)cc2)CC1	none
Cc1oc2cc(O)ccc2c(=O)c1Oc1ccc(F)cc1	none
CC1CCC(NC(=O)c2cc(S(=O)(=O)N3CCCCC3)ccc2N2CCOCC2)CC1 (stereo not given)	none (no result: NALP1 inh)
O=C(Nc1ccccc1)N1CCc2c([nH]c3ccccc23)C1C(F)(F)F (stereo not given)	T cell HTS 32
Cc1ccc(C(C)C)c(OCC(=O)Nc2ccccc2N2CCN(C)CC2)c1	NALP1 inh 27
CCOc1ccc(N2C(=O)CC(Sc3n[nH]c(-c4ccccc4)n3)C2=O)cc1 (stereo not given)	NALP1 inh 37
CC(=O)Nc1ccc(OCC(=O)Nc2ccc(Cl)c(S(=O)(=O)N3CCOCC3)c2)cc1	none (no result: NALP1 inh)
O=C(c1ccc(N2CCOCC2)cc1[N+](=O)[O-])N1CCOCC1	NALP1 inh 34
COC(=O)c1cc(NC(=O)c2ccccc2)c(=O)oc1C/C=N\OCc1ccc(Cl)cc1Cl	NALP1 inh 42
Cc1ccc(-n2nc(C(=O)NCc3ccc(C)o3)c3c4ccccc4n(C)c3c2=O)cc1	NALP1 inh 38
COc1ccc(C(=O)OCCN2CCN(C3=NS(=O)(=O)c4ccccc43)CC2)cc1OC	none
O=C(O)CCCn1cc(NC(=O)c2cccc(F)c2)cn1	NALP1 inh 27
CC(=O)c1cc(F)c(N2CCOCC2)cc1C	NALP1 inh 44
CC(C)NC(=O)CC(c1ccccc1)c1cc(Br)ccc1O (stereo not given)	NALP1 inh 40
NCCS	NALP1 inh 47
CC1(C)CC1C(=O)Nc1ccc([N+](=O)[O-])cc1Br (stereo not given)	none
O=C(O)CCCn1cc(NC(=O)c2cc(F)c(F)cc2Cl)cn1	none
O=C(NC1CC(=O)N(c2ccc3c(c2)OCCO3)C1)N1CCCCC1 (stereo not given)	none (no result: NALP1 inh)
Clc1ccc(-c2nc(-c3ccccn3)no2)cc1Cl	NALP1 inh 32
CCCc1c(C(=O)OCC)[nH]c2c1C(=O)CCC2	NALP1 inh 43
O=C(O)Cc1ccc(NC(=O)Nc2ccc(Br)cc2)cc1	NALP1 inh 32
CCOC(=O)c1ccc(N2C(=O)CC(N3CCN(Cc4ccccc4)CC3)C2=O)cc1 (stereo not given)	none
O=C(NCCc1ccc(Cl)cc1)c1ccc(Br)s1	none
COc1cccc2cc(-c3nc(-c4cccs4)cs3)c(=O)oc12	none
CCOC(=O)c1nnc(-c2cccs2)nc1NC(C)C	NALP1 inh 24

Source: PubChem BioAssay
